The list is not random: actives were taken first. Their share in the collection is about 2.1%.
Pf gamet viab = late stage P. falciparum gametocyte viability inhibitors, primary screen, ATP luminescence, HTS; P. falciparum stage V gametocytes, 24 h; inhibition, % at 10.9 µM; 150,000 tested, 0.065% active;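 active means inhibition above the mean plus 3 SD of compounds within the control limits, set per campaign, cut at about 38% in these data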
Calpain2 inh = inhibitors of pig calpain II, primary screen, biochemical, fluorogenic peptide substrate, 1536-well; AID 1236, 2008; purified calpain II, 30 min; 220,000 tested, 0.37% active; inhibition, % at 16 µM;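 active means inhibition above about 50%, limit read from the data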
RBBP9 inh = human RBBP9 inhibitors, primary screen, biochemical, fluorescence polarization, FP-Rh probe, HTS | 220,000 tested, 0.2% active | Serine hydrolase RBBP9 (Homo sapiens), O75884 | AID 1515, 2009 | recombinant RBBP9 | inhibition, % at 7.94 µM;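 active means inhibition above the campaign mean of all tested compounds plus 3 SD, cut at about 14% in these data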
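Controls: DMSO-treated enzyme wells and wells lacking RBBP9 | Material: RBBP9 protein | Technique: Fluorescence polarization | Replication: Single well per compound, no replicates | Buffer or medium: Tris-NaCl-Pluronic buffer, pH 8.0 | Timing: 30 min compound preincubation, 45 min probe labeling, 25 °C | Read-out basis: Percent inhibition from mP, scaled between DMSO and no-protein wells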
zVAD death inh = inhibitors of zVAD-triggered necroptosis, primary screen, L929 cells. viability rescue, % at 10 µM. L929 zVAD necroptosis rescue, ATP luminescence, 24 h; with zVAD 60 µM. 220,000 tested, 0.38% active. AID 1377, 2008;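 active means activation, scaled between plate controls, above about 75%, limit read from the data; inactive means activation under that limit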
TNF necrop inh = inhibitors of TNF-alpha triggered necroptosis, primary screen, cell-based, Jurkat FADD-/-, single concentration | 220,000 tested, 0.068% active | Jurkat FADD-/- TNF necroptosis rescue, ATP luminescence, 24 h; 0 = TNF only, 100 = no-TNF cells | activation (protection from cell death), % at 10 µM;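 active means activation, meaning protection from cell death, of at least 50% relative to plate controls; inactive means activation below 50%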;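 further: necroptosis triggered by 40 ng/mL TNF-alpha added together with compound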
Wee1 stabilizer = Wee1 degradation inhibitors, primary screen, cell-based, HeLa, Wee1K328M-luciferase, luminescence | reporter increase, % at 5 µM | Wee1-like protein kinase (Homo sapiens), P30291 | HeLa Luc-Wee1K328M stability; 100% = proteasome inhibitor MG132 effect | 220,000 tested, 1.2% active | AID 1321, 2008;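 active means activation above the mean of all tested compounds plus 3 SD, set per screening run, cut at about 8.8% in these data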;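 further: cells exposed to compound for 20 h before luminescence read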
Target sequence (P30291 whole entry K328M): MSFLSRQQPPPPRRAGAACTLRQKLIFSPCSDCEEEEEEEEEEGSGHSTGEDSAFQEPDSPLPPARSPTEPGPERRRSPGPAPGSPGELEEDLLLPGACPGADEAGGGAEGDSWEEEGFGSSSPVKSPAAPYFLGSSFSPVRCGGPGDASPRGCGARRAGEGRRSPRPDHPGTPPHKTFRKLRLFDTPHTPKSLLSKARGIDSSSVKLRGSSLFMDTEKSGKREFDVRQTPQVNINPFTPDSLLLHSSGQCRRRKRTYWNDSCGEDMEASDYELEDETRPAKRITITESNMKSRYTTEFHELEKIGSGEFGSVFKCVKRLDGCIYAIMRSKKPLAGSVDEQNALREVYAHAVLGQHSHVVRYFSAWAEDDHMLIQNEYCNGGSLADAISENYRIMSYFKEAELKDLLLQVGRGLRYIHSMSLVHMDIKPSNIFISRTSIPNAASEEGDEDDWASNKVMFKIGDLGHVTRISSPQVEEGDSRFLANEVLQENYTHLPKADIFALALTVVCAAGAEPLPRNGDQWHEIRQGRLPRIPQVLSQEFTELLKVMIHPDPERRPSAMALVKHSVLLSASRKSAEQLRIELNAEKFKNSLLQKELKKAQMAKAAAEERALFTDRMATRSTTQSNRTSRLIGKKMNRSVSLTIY
Hits are given with their value; n = inactive; x = not tested or not shown.

SMILES | Pf gamet viab | Calpain2 inh | RBBP9 inh | zVAD death inh | TNF necrop inh | Wee1 stabilizer
N=C1C(c2nc3ccccc3[nH]2)=C(O)CN1c1ccc(F)cc1 | x | n | n | n | n | 9.7
COc1ccc(-n2ncc(S(=O)(=O)c3ccccc3)c2-c2ccc(Cl)cc2)cc1 | n | 52 | n | n | n | n
CC1CCN(c2cc(N)c(Cl)cc2[N+](=O)[O-])CC1 | x | n | n | n | n | n
O=C(CSc1nnc(CNc2ccc(F)cc2)n1-c1ccccc1)N1CCOCC1 | x | n | n | n | n | n
CCCNC(=O)N1C2=NC(C(=O)OC)=C(C(=O)OC)[C@@H]3N(Cc4ccccc4)c4ccccc4[C@]23C[C@H]1CO | n | x | x | x | x | x
CCOC(=O)CCNC(=O)N1CCCC(N(C)CCc2ccccc2)C1 (stereo not drawn) | n | x | x | x | x | x
CCn1ccc(C(=O)NC2=C(C#N)CCC2)n1 | x | n | n | n | n | 9.7
CC(=O)OCC(=O)N1N=C(c2ccc3ccccc3c2)CC1c1ccccc1 (stereo not drawn) | n | n | n | n | n | n
Cc1cc(/C=C(\C#N)c2nnc(N3CCOCC3)n2-c2ccccc2)c(C)n1-c1ccccc1 | x | n | n | n | n | 10.0
O=C(CSc1ccc2c(c1)OCCO2)Nc1ccc(Cl)cn1 | n | n | n | n | n | 11.0
COC(=O)c1ccccc1NC(=O)N1CCN(c2ccc(F)cc2)CC1 | x | 51 | n | n | n | n
Cc1c(-c2nc(N)nc(Nc3ccccc3)n2)oc2ccccc12 | x | n | n | n | n | 10.0
CC(=O)c1ccc(N2C(=O)C3C(C2=O)C(C(=O)c2ccc(Cl)cc2)N2CCCC32)cc1 (stereo not drawn) | n | n | n | n | n | 10.8
O=C(COC(=O)c1ccccc1)NCCC1=CCCCC1 | n | n | n | n | n | n
CCOC(=O)C1CCN(CC(=O)c2c(C)[nH]c3cc(C)ccc23)CC1 | n | n | n | n | n | 10
Cn1c(-c2ccccc2)cc(=O)c2ccccc21 | x | n | n | n | n | n
O=C(Nc1ccccc1Oc1ccccc1)C1CC1 | x | n | n | n | n | 10.3
CC(C)N1C(=O)c2ccccc2N(Cc2ccccc2)S1(=O)=O | n | n | n | n | n | 10.4
CCOC(=O)N1CCN(C2OC(=O)c3ccccc32)CC1 (stereo not drawn) | x | n | n | n | n | 9.7
CSc1nc(N(C)CCO)c2sc3nc(-c4ccco4)c4c(c3c2n1)CCC4 | x | n | n | n | n | n
CNS(=O)(=O)c1cccc(C(=O)OCC(=O)Nc2ccc(Cl)cc2F)c1 | n | n | n | n | n | 9.8
O=C(c1nc2ccccn2c1CNCCCn1ncc2ccccc21)N1CCOCC1 | n | n | n | n | n | n
O=C(OCC(=O)N1CCN(C(=O)c2ccco2)CC1)c1ccccc1O | x | n | n | n | n | n
Cc1nn(-c2ccccc2)c2nc(-c3ccncc3)cc(C(=O)NCc3ccco3)c12 | 56 | n | n | n | n | n
O=C(O)c1ccc(C(=O)c2ccc3c(c2)C(=O)N(CC2CCCO2)C3=O)cc1 (stereo not drawn) | n | n | n | n | n | 10.3
SMILES | Pf gamet viab | Calpain2 inh | RBBP9 inh | zVAD death inh | TNF necrop inh | Wee1 stabilizer
CCCCOc1ccc(CONS(=O)(=O)c2ccc(NC(C)=O)cc2)cc1Cl | n | 50 | n | n | n | n
Cc1cc([N+](=O)[O-])nn1CCCC(=O)Nc1cc(Oc2ccccc2)cc([N+](=O)[O-])c1 | n | 56 | n | x | n | n
CC1(C)OC(c2ccccc2)=C/C(=C/C=N/NC(=O)c2ccncc2)O1 | n | n | n | n | n | n
CC(=O)Nc1ccc(S(=O)(=O)Nc2ccc(S(=O)(=O)N3CCCC3)cc2)cc1 | n | n | n | n | n | 9.2
CC(C)(C)c1ccc(C(=O)NCCN2CCOCC2)cc1 | n | x | x | x | x | x
O=C(CCC(=O)N1CCN(S(=O)(=O)c2ccc(Cl)cc2)CC1)Nc1cccc(Br)c1 | n | 83 | n | x | n | n
Cc1nn(-c2ccccc2)c(/N=C/c2ccccc2O)c1-c1ccccc1 | n | n | n | n | n | n
Cc1ccc(S(=O)(=O)NNC(=O)c2cccc(O)c2)cc1 | n | n | n | n | n | n
COc1ccccc1N1CCN(C(=O)/C=C/c2ccc(C)cc2)CC1 | x | n | n | n | n | n
CSc1ccc(/C=N/n2c(C)cc(C)cc2=O)cc1 | n | n | n | n | n | n
Cc1cc(NC(=O)CSc2nc3sc4c(c3c(=O)n2C)CCCC4)no1 | n | 52 | n | n | n | n
Cc1cc(C(=O)Nc2cnc3ccccc3c2)ccc1[N+](=O)[O-] | n | n | n | n | n | 9.1
CCc1c(C)nc(/N=C(/NC(=O)c2ccccc2)Nc2ccccc2OC)[nH]c1=O | x | x | n | n | n | n
CCCn1c(N)c(N2CCCCC2)c(=O)n(CC(=O)Nc2ccc(OC(F)(F)F)cc2)c1=O | x | n | n | n | n | n
CCN1C(=O)c2cccc3c(NC(=O)c4ccc(OC)c(OC)c4)ccc1c23 | x | n | n | n | n | n
CC(=C/C(=O)O)/C=C/c1ccc([N+](=O)[O-])cc1 | n | n | n | n | n | 11.1
CCOc1ccc(-c2cc(C(=O)N3CCN(c4ccccn4)CC3)c3ccccc3n2)cc1 | x | n | n | n | n | n
Cc1[nH]c2ccc(F)cc2c1CCN(Cc1cccnc1)C(=S)Nc1cccc(F)c1 | n | n | n | n | n | n
CCn1cc(/C=C/C(=O)Nc2ccc(C)cc2Br)cn1 | n | n | n | n | n | n
CN(C)c1cccc(C(=O)OCC(=O)Nc2ccccc2Cl)c1 | n | 56 | n | n | n | n
CN1CCNC(=O)C1CC(=O)NCCc1ccccc1F (stereo not drawn) | n | n | n | n | n | n
O=C1OC(N2CCN(C(=O)c3ccco3)CC2)c2ccccc21 (stereo not drawn) | n | n | n | n | n | n
COc1cc(/C=N/NC(=O)c2cc(-c3ccc4c(c3)OCO4)n[nH]2)ccc1O | n | n | n | n | n | n
CCc1ccccc1N(CC(=O)NC(C)(C)C)C(=O)CCC(=O)Nc1ccccn1 | n | x | x | x | x | x
COc1ccc2nc(NC(=O)C3CCN(S(=O)(=O)c4cccc5nsnc45)CC3)sc2c1 | x | n | n | 77 | n | n
COc1c(Cl)cc(Br)c(OC)c1C(=O)NC(=O)Nc1nc(C)cc(C)n1 | n | n | n | n | n | n
CCCCNC(=S)N/N=C/c1ccccc1F | n | 72 | n | n | n | n

Compound activity from PubChem BioAssay.
